# Rows were chosen to be rich in hits. Some 2.5% of all compounds tested hit in one or more screens of this group.
# miR-122 sensor – inhibitors of miR-122 in Huh7 cells; Huh7 miR-122 Renilla luciferase sensor, 48 h; neutral wells = 0, positive control = 100; activation (reporter increase), % at 12.5 µM; actives 0.3% (n = 340,000); AID 602342;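 active = mean replicate activation score at least 90 and every replicate individually at or above 90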;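 also: higher luciferase means less miR-122 activity so hits act as miR-122 inhibitors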
# SIRT5 block – sirtuin-5 (human) deacylase inhibition; inhibition, % at 15 µM; actives 1.1% (n = 330,000); Q9NXA8; Purified SirT5, succinyl-peptide AMC, trypsin-coupled fluorescence; in the data active = inhibition above about 15%
# Target sequence (Q9NXA8 whole entry, looked up): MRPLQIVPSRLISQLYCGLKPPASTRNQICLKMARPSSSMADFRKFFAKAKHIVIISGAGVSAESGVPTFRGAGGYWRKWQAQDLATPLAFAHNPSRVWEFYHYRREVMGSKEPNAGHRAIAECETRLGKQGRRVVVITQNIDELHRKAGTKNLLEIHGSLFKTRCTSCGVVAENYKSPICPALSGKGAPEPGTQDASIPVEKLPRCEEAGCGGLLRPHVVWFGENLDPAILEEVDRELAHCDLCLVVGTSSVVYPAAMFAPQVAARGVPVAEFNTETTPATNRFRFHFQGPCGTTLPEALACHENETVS
# FGF22 binding – FGF22 (human) thermal shift binding; Q9HCT0; recombinant FGF22 thermal shift, SYPRO orange fluorescence; percent of sucrose octasulfate shift, DMSO zero; activity (Tm shift, normalised), % at 9.99 µM; actives 1.5% (n = 340,000);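 active = mean Tm shift, scaled 0 neutral to 100 positive control, at about 1.3% or above, every replicate too, limit read from the data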
# Target sequence (Q9HCT0 whole entry, looked up): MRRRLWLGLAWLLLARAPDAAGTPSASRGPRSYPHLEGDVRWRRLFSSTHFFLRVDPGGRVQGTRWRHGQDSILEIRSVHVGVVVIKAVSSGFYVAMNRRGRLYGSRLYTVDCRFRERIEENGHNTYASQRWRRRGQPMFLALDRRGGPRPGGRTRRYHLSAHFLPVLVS
# E-selectin induc – E-selectin induction on HUVECs; HUVEC E-selectin immunofluorescence imaging; normalized: neutral wells 0, TNF-alpha wells 100; activation, % at 7.58 µM; actives 0.37% (n = 260,000);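 active = mean E-selectin-positive cell signal at least 10% of the positive control, reached in at least 60% of replicates, without over 20% cell loss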
#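 System: HUVEC / Compound: single concentration / Signal: immunofluorescence imaging / Read-out: percent E-selectin-positive cells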
# S100A4 inh HTS – blocks human S100A4 binding to myosin IIA peptide; actives 0.14% (n = 360,000); S100A4/TAMRA-MyoIIA peptide fluorescence polarization; P26447; inhibition, % at 10.7 µM;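 active = mean inhibition of at least 70% across replicates, with every replicate also reaching that level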
# Target sequence (P26447 whole entry, looked up): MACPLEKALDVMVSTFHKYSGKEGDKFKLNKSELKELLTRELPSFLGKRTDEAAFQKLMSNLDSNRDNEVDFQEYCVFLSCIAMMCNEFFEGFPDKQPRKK
#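 Test system: S100A4 monomer protein. Medium: HEPES buffer with Ca2+, pH 7.2. Reagent: fluorescent myosin IIA peptide, 5 nM. Compound dosing: single-point compound testing. Timing: 5 min between mix addition and reading. Benchmarks: DMSO neutral and TFP positive wells.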
# Active calls of the source: *; / = not tested or not shown; ! = not confirmed by another sample; [ ] = dose if it differs, or a comment.
SMILES,miR-122 sensor,SIRT5 block,FGF22 binding,E-selectin induc,S100A4 inh HTS
CCOC(=O)C1=C(O)/C(=C/c2ccc(OCC(=O)O)c(OC)c2)SC1=Nc1ccc(OCC)cc1,/,6,0,/,-1
COC(=O)c1ccc(CSc2nnc(CS(=O)Cc3ccc(Br)cc3)n2-c2ccccc2)cc1 (centres undefined),-7,18*,0,0,1
O=C(CCNC(=O)c1ccccc1)Nc1ccc(F)c(Cl)c1,/,-4,44*,/,3
CC1=C(C(=O)Nc2ccccc2)C(c2ccccc2[N+](=O)[O-])NC(=O)N1 (centres undefined),3,-3,43*,/,0
Cc1ccc(S(=O)(=O)Nc2ccc3c(c2)CC(=O)N([C@@H](C)CO)C[C@H](C)[C@H](CN(C)Cc2ccc(-c4ccccc4)cc2)O3)cc1,-10[16.7 µM],18*,0,0,21
O=C(Nc1sc2c(c1C(=O)O)CCCCC2)c1ccco1,208*,/,/,/,/
O=S(=O)(N[C@@H]1CCCN(Cc2ccc(OCCO)cc2)C1)c1cc(C(F)(F)F)ccc1Cl,/,0,0,/,17
CO[C@@H]1CN(C)C(=O)c2ccc(NC(=O)Nc3ccccc3Cl)cc2OC[C@@H](C)N(C)C[C@H]1C,10[16.7 µM],-6,0,0,-1
COc1ccc2c(CC(=O)NNC(=O)c3ccc(C)cc3)coc2c1,-7,21*,0,0,-4
OCC1(CCOc2ccccc2)CCN(Cc2ccccc2OC(F)F)CC1,7,-2,0,/,4
O=C(O)CSCc1nc2ccccc2[nH]1,0,2,44*,/,-1
Cc1cc(-c2cc(C(=O)O)c3ccccc3n2)c(C)s1,/,-2,44*,9,1
O=C(COc1ccccc1)Nc1ccc(NC(=O)c2ccco2)cc1,/,-7,44*,5,3
CCCCCCCC(=O)O,15,-1,0,/,2
Cc1cc(=O)oc2c(C)c(OCC(=O)N3CCN(c4ccc(F)cc4)CC3)ccc12,-1,-4,0,/,-1
CCCNC(=O)N[C@@H]1CC[C@@H](CCn2cc(-c3cccc(F)c3)nn2)O[C@H]1CO,/,0,0,0,9
O=C(O)COc1ccccc1/C=N/NC(=O)c1cc(-c2ccc(F)cc2)nc2ccccc12,7,6,1.5*,/,1
CO[C@@H](CN(C)Cc1ccc2c(c1)OCO2)[C@@H](C)CN(C(=O)Nc1ccc(F)cc1)[C@@H](C)CO,/,3,0,0,7
COc1cccc(NC(=O)N(C)C[C@@H]2OCc3cn(nn3)CCCC(=O)N([C@H](C)CO)C[C@H]2C)c1,-6,23*!,0,0,2
Cc1ccc(/C=N/Nc2nc(N3CCOCC3)nc(N3CCOCC3)n2)o1,/,4,0,0,-2
NS(=O)(=O)c1ccc(NC(=O)Nc2ccc(S(N)(=O)=O)cc2)cc1,-2,15*,0,/,-4
C[C@@H]1CN([C@@H](C)CO)S(=O)(=O)c2ccc(C#Cc3ccc(F)cc3)cc2O[C@H]1CN(C)S(=O)(=O)c1ccc(F)cc1,-4[16.7 µM],23*,0,1,-3
C[C@H](NC(=O)C[C@H]1CC[C@@H]2[C@H](COC[C@H](O)CN2C(=O)Nc2cccc(F)c2)O1)c1ccccc1,4[16.7 µM],0,0,0,-46
CCCNC(=O)C[C@H]1CC[C@@H]2[C@H](COC[C@@H](O)CN2C(=O)C2CCOCC2)O1,-1[16.7 µM],8,0,0,-78
C[C@H]1CN([C@@H](C)CO)C(=O)c2cc(NS(=O)(=O)c3ccc(Cl)cc3)ccc2O[C@@H]1CN(C)C(=O)Nc1ccc(C(F)(F)F)cc1,2[16.7 µM],/,/,1,/
SMILES,miR-122 sensor,SIRT5 block,FGF22 binding,E-selectin induc,S100A4 inh HTS
Cc1ccc(S(=O)(=O)Nc2ccc3c(c2)C(=O)N([C@H](C)CO)C[C@H](C)[C@H](CN(C)Cc2ccc(C(F)(F)F)cc2)OCCCC[C@H](C)O3)cc1,-13[16.7 µM],32*,0,/,5
O=C(C[C@H]1C[C@H]2c3cc(NC(=O)C4CCOCC4)ccc3O[C@H]2[C@@H](CO)O1)NCc1ccccn1,5[16.7 µM],1,0,0,2
Cc1ccc(C2=NC(=O)/C(=C/c3cc(O)c(O)c(Br)c3)S2)cc1,9,-3,43*,-1,5
O=C(CSc1ccccc1)NCCCN1CCOCC1,-4,/,/,/,/
O=C(Cc1ccccc1)c1ccc(O)cc1,-10,18*,0,0,-3
COc1ccccc1S(=O)(=O)N1CCN(S(=O)(=O)c2cccs2)CC1,-14,-4,0,0,-2
C[C@@H]1CN([C@@H](C)CO)C(=O)Cc2cc(NC(=O)CCCCCC(=O)Nc3ccccc3N)ccc2O[C@@H]1CN(C)Cc1ccccc1,1[16.7 µM],-3,0,0,0
COc1ccc(CN(C)C[C@@H]2Oc3ccc(NC(=O)CCC(F)(F)F)cc3C(=O)N([C@H](C)CO)C[C@H]2C)cc1,-5[16.7 µM],29*,0,/,-3
Cc1ccc(-c2ccc([C@H]3[C@@H](CO)N4CCCCN(S(=O)(=O)c5cccc(C)c5)C[C@H]34)cc2)cc1,-18[16.7 µM],19*,0,/,0
COc1ccc(CCNC(=S)NCCc2c[nH]c3ccccc23)cc1,/,0,1.4*,3,1
O=C(/C=C/c1ccco1)NC(=S)Nc1ccc(C(=O)O)cc1,/,22*,0,1,-7
CC(C)CN1C(=O)C(NC(=O)C2CC2)(C(F)(F)F)C2=C1CC(C)(C)CC2=O (centres undefined),-1,36*,0,/,5
CCCNC(=O)N(C)C[C@@H]1Oc2cc(C#CC3CC3)ccc2S(=O)(=O)N([C@@H](C)CO)C[C@H]1C,18[16.7 µM],1,0,0,0
C[C@@H]1CN([C@@H](C)CO)C(=O)c2cc(C#CC3CC3)cnc2O[C@@H]1CN(C)S(C)(=O)=O,5[16.7 µM],5,0,-2,-7
C[C@@H]1CN([C@@H](C)CO)C(=O)c2cccc(NC(=O)C3CC3)c2O[C@H]1CN(C)CC1CC1,20[16.7 µM],2,0,-3,57
O=C(c1ccccc1F)N1CC[C@@H]2[C@H](CO)Nc3ccc(-c4ccc(F)cc4)cc3[C@@H]21,11[16.7 µM],6,0,0,-4
O=S(=O)(c1ccc(F)cc1)N1CCCCN2[C@H](C1)[C@@H](c1ccc(C#CC3CCCC3)cc1)[C@@H]2CO,-25[16.7 µM],1,-1,/,60
C[C@@H]1CN([C@H](C)CO)S(=O)(=O)c2ccc(-c3cccnc3)cc2O[C@@H]1CN(C)C(=O)C1CC1,0[16.7 µM],/,/,-1,/
C[C@@H]1CN([C@H](C)CO)C(=O)c2cc(Br)cnc2O[C@@H]1CN(C)Cc1ccccc1,-3[16.7 µM],2,0,0,-4
